Results from ChEMBL document CHEMBL1129368 (J Med Chem, 1996).
Bridge positions count the residues as written; N and C are the ends. Square brackets hold non-standard residues; d marks the D form. Peptide text beside a SMILES is read from it. Pen = CC(C)(S)[C@H](N)C(=O)O; Sar = CNCC(=O)O

What follows are molecules tested against Type-1 angiotensin II receptor (Bos taurus) (UniProt P25104) (assay: Binding affinity was determined against Angiotensin II receptor, type 1).
Chain of Type-1 angiotensin II receptor (Bos taurus) (P25104 whole entry, looked up): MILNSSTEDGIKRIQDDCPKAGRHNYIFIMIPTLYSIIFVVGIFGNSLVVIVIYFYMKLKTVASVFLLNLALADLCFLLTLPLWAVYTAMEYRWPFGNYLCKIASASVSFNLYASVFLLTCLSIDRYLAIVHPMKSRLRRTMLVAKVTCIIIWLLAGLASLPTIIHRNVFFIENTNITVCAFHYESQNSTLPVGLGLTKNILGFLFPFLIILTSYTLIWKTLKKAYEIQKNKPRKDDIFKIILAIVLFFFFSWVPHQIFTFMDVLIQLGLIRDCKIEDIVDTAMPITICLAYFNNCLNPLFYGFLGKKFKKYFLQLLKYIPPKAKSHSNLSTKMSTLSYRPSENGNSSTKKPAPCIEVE

Compound | Kd [µM]
CNCC(=O)N[C@@H](CCCN=C(N)N)C(=O)N[C@H](C(=O)N[C@H](Cc1ccc(O)cc1)C(=O)N[C@@H]1CCC(=O)N[C@@H]2C[C@H](C(=O)N[C@H](Cc3ccccc3)C(=O)O)N(C2)C(=O)[C@@H](Cc2c[nH]cn2)NC1=O)C(C)C | > 10
CNCC(=O)N[C@@H](CCCNC(=N)N)C(=O)N[C@H](C(=O)N[C@@H](Cc1ccc(O)cc1)C(=O)N[C@@H]1CC(=O)N[C@@H]2C[C@H](C(=O)N[C@@H](Cc3ccccc3)C(=O)O)N(C2)C(=O)[C@@H](Cc2cnc[nH]2)NC1=O)C(C)C | > 10

Results, then the molecule that gave them:

Kd [µM] | Compound
> 10 | CNCC(=O)N[C@@H](CCCNC(=N)N)C(=O)N[C@H](C(=O)N[C@@H](Cc1ccc(O)cc1)C(=O)N[C@H]1CSSC(C)(C)[C@@H](C(=O)N[C@@H](Cc2ccccc2)C(=O)O)NC(=O)[C@H](Cc2cnc[nH]2)NC1=O)C(C)C (H-[Sar]RVYCH[Pen]F-OH; disulfide 5-7)
> 10 | CNCC(=O)N[C@@H](CCCNC(=N)N)C(=O)N[C@H](C(=O)N[C@@H](Cc1ccc(O)cc1)C(=O)N[C@H]1CSS[C@@H]2C[C@@H](C(=O)N[C@@H](Cc3ccccc3)C(=O)O)N(C2)C(=O)[C@H](Cc2cnc[nH]2)NC1=O)C(C)C
2.3 | CNCC(=O)N[C@@H](CCCNC(=N)N)C(=O)N[C@H](C(=O)N[C@@H](Cc1ccc(O)cc1)C(=O)N[C@@H]1CSS[C@@H]2C[C@H](C(=O)N[C@@H](Cc3ccccc3)C(=O)O)N(C2)C(=O)[C@@H](Cc2cnc[nH]2)NC1=O)C(C)C
0.058 | CNCC(=O)N[C@@H](CCCNC(=N)N)C(=O)N[C@H](C(=O)N[C@H](Cc1ccc(O)cc1)C(=O)N1CCC[C@H]1C(=O)N[C@@H](Cc1cnc[nH]1)C(=O)N1CCC[C@H]1C(=O)N[C@@H](Cc1ccccc1)C(=O)O)C(C)C
0.02 | CNCC(=O)N[C@@H](CCCNC(=N)N)C(=O)N[C@H](C(=O)N[C@@H](Cc1ccc(O)cc1)C(=O)N[C@@H]1CCSS[C@@H]2C[C@H](C(=O)N[C@@H](Cc3ccccc3)C(=O)O)N(C2)C(=O)[C@@H](Cc2cnc[nH]2)NC1=O)C(C)C
0.75 | CNCC(=O)N[C@@H](CCCNC(=N)N)C(=O)N[C@H](C(=O)N[C@@H](Cc1ccc(O)cc1)C(=O)N[C@H]1CCSS[C@@H]2C[C@@H](C(=O)N[C@@H](Cc3ccccc3)C(=O)O)N(C2)C(=O)[C@H](Cc2cnc[nH]2)NC1=O)C(C)C

Species on record: Oryctolagus cuniculus
Experiment: Activity of compound in contraction assays performed using isolated rabbit aorta
Type: functional
Summary of the method: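 Rings (5 mm) cut from excised aorta, cleaned of adipose tissue, hung in 5 mL organ baths of continuously oxygenated Krebs solution at 37 °C, changed every 15 min. Initial tension 2 g, readjusted until stable (about 90 min equilibration) before testing.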

EC50 [µM] | Compound
0.0046 | CC[C@H](C)[C@H](NC(=O)[C@H](Cc1ccc(O)cc1)NC(=O)[C@@H](NC(=O)[C@H](CCCNC(=N)N)NC(=O)[C@@H](N)CC(=O)O)C(C)C)C(=O)N[C@@H](Cc1cnc[nH]1)C(=O)N1CCC[C@H]1C(=O)N[C@@H](Cc1ccccc1)C(=O)O [ANGIOTENSIN II]
0.00035 | CNCC(=O)N[C@@H](CCCN=C(N)N)C(=O)N[C@H](C(=O)N[C@@H](Cc1ccc(O)cc1)C(=O)N[C@H](C(=O)N[C@@H](Cc1c[nH]cn1)C(=O)N1CCC[C@H]1C(=O)N[C@@H](Cc1ccccc1)C(=O)O)C(C)C)C(C)C (H-[Sar]RVYVHPF-OH)
1.77 | CNCC(=O)N[C@@H](CCCNC(=N)N)C(=O)N[C@H](C(=O)N[C@@H](Cc1ccc(O)cc1)C(=O)N[C@@H]1CCSS[C@@H]2C[C@H](C(=O)N[C@@H](Cc3ccccc3)C(=O)O)N(C2)C(=O)[C@@H](Cc2cnc[nH]2)NC1=O)C(C)C
0.094 | CNCC(=O)N[C@@H](CCCN=C(N)N)C(=O)N[C@H](C(=O)N[C@H](Cc1ccc(O)cc1)C(=O)N1CCC[C@H]1C(=O)N[C@@H](Cc1c[nH]cn1)C(=O)N1CCC[C@H]1C(=O)N[C@@H](Cc1ccccc1)C(=O)O)C(C)C
